In brackets after ≈: the same amount, converted by molar mass.
Legend:
Assay type in all cases: functional
[1] = system: Enterococcus faecalis; assay: Antimicrobial activity against vancomycin-susceptible Enterococcus faecalis MMX 101 after 18 to 20 hrs by microdilution method
Summary of the method: (§1)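 Standard microtiter plate-based broth microdilution assay. The top concentration tested was 64 µg/mL, so inhibition that was not reached is reported as >64 µg/mL. The strains are methicillin-susceptible S. aureus ATCC 29213 and vancomycin-susceptible E. faecalis MMX 101.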

[2] = system: Enterococcus faecalis; assay: Antimicrobial activity against vancomycin-resistant Enterococcus faecalis MMX 202 expressing VanB after 18 to 20 hrs by microdilution method
[3] = system: Enterococcus faecalis; assay: Antimicrobial activity against vancomycin-resistant Enterococcus faecalis MMX 486 expressing VanA after 18 to 20 hrs by microdilution method
[4] = system: Staphylococcus aureus; assay: Antimicrobial activity against methicillin-susceptible Staphylococcus aureus ATCC 29213 after 18 to 20 hrs by microdilution method; summary of the method: as §1
[5] = system: Staphylococcus aureus; assay: Antimicrobial activity against methicillin-resistant Staphylococcus aureus MMX 2002 after 18 to 20 hrs by microdilution method

Row | Structure (SMILES) | MIC [1] | MIC [2] | MIC [3] | MIC [4] | MIC [5]
1 | CN[C@@H](CC(C)C)C(=O)N[C@@H]1C(=O)N[C@H](CC(N)=O)C(=O)N[C@@H]2C(=O)N[C@@H]3C(=O)N[C@@H](C(=O)N[C@H](C(=O)O)c4cc(O)cc(O)c4-c4cc3ccc4O)[C@@H](O)c3ccc(c(-c4ccoc4)c3)Oc3cc2cc(c3O[C@H]2O[C@@H](CO)[C@H](O)[C@@H](O)[C@@H]2O[C@H]2C[C@](C)(N)[C@H](O)[C@H](C)O2)Oc2ccc(cc2)[C@@H]1O | > 64 µg/mL | > 64 µg/mL | > 64 µg/mL | 64 µg/mL (≈ 44.2 µM) | 64 µg/mL (≈ 44.2 µM)
2 | CN[C@@H](CC(C)C)C(=O)N[C@@H]1C(=O)N[C@H](CC(N)=O)C(=O)N[C@@H]2C(=O)N[C@@H]3C(=O)N[C@@H](C(=O)N[C@H](C(=O)O)c4cc(O)cc(O)c4-c4cc3ccc4O)[C@@H](O)c3ccc(c(-c4cccc(C(N)=O)c4)c3)Oc3cc2cc(c3O[C@@H]2O[C@H](CO)[C@@H](O)[C@H](O)[C@H]2O[C@H]2C[C@](C)(N)[C@H](O)[C@H](C)O2)Oc2ccc(cc2)[C@@H]1O | > 64 µg/mL | > 64 µg/mL | > 64 µg/mL | > 64 µg/mL | > 64 µg/mL
3 | CN[C@@H](CC(C)C)C(=O)N[C@@H]1C(=O)N[C@H](CC(N)=O)C(=O)N[C@@H]2C(=O)N[C@@H]3C(=O)N[C@@H](C(=O)N[C@H](C(=O)O)c4cc(O)cc(O)c4-c4cc3ccc4O)[C@@H](O)c3ccc(c(Cl)c3)Oc3cc2cc(c3O[C@H]2O[C@@H](CO)[C@H](O)[C@@H](O)[C@@H]2O[C@@H]2C[C@@](C)(N)[C@@H](O)[C@@H](C)O2)Oc2ccc(cc2)[C@@H]1O | 8 µg/mL (≈ 5.65 µM) | 64 µg/mL (≈ 45.2 µM) | > 64 µg/mL | 4 µg/mL (≈ 2.83 µM) | 4 µg/mL (≈ 2.83 µM)
4 | CN[C@@H](CC(C)C)C(=O)N[C@@H]1C(=O)N[C@H](CC(N)=O)C(=O)N[C@@H]2C(=O)N[C@@H]3C(=O)N[C@@H](C(=O)N[C@H](C(=O)O)c4cc(O)cc(O)c4-c4cc3ccc4O)[C@@H](O)c3ccc(c(-c4ccc(-c5ccccc5)cc4)c3)Oc3cc2cc(c3O[C@@H]2O[C@H](CO)[C@@H](O)[C@H](O)[C@H]2O[C@H]2C[C@](C)(N)[C@H](O)[C@H](C)O2)Oc2ccc(cc2)[C@@H]1O | > 64 µg/mL | > 64 µg/mL | > 64 µg/mL | > 64 µg/mL | > 64 µg/mL
5 | CN[C@@H](CC(C)C)C(=O)N[C@@H]1C(=O)N[C@H](CC(N)=O)C(=O)N[C@@H]2C(=O)N[C@@H]3C(=O)N[C@@H](C(=O)N[C@H](C(=O)O)c4cc(O)cc(O)c4-c4cc3ccc4O)[C@@H](O)c3ccc(c(-c4cccc(CN)c4)c3)Oc3cc2cc(c3O[C@@H]2O[C@H](CO)[C@@H](O)[C@H](O)[C@H]2O[C@H]2C[C@](C)(N)[C@H](O)[C@H](C)O2)Oc2ccc(cc2)[C@@H]1O | > 64 µg/mL | > 64 µg/mL | > 64 µg/mL | > 64 µg/mL | > 64 µg/mL
6 | CCCCCC/C=C/c1cc2ccc1Oc1cc3cc(c1O[C@@H]1O[C@H](CO)[C@@H](O)[C@H](O)[C@H]1O[C@H]1C[C@](C)(N)[C@H](O)[C@H](C)O1)Oc1ccc(cc1)[C@H](O)[C@H](NC(=O)[C@@H](CC(C)C)NC)C(=O)N[C@H](CC(N)=O)C(=O)N[C@@H]3C(=O)N[C@@H]1C(=O)N[C@@H](C(=O)N[C@H](C(=O)O)c3cc(O)cc(O)c3-c3cc1ccc3O)[C@H]2O | > 64 µg/mL | > 64 µg/mL | > 64 µg/mL | > 64 µg/mL | > 64 µg/mL
7 | CN[C@@H](CC(C)C)C(=O)N[C@@H]1C(=O)N[C@H](CC(N)=O)C(=O)N[C@@H]2C(=O)N[C@@H]3C(=O)N[C@@H](C(=O)N[C@H](C(=O)O)c4cc(O)cc(O)c4-c4cc3ccc4O)[C@@H](O)c3ccc(cc3)Oc3cc2cc(c3O[C@@H]2O[C@H](CO)[C@@H](O)[C@H](O)[C@H]2O[C@H]2C[C@](C)(N)[C@H](O)[C@H](C)O2)Oc2ccc(cc2)[C@@H]1O | 32 µg/mL (≈ 23.2 µM) | > 64 µg/mL | > 64 µg/mL | 8 µg/mL (≈ 5.8 µM) | 8 µg/mL (≈ 5.8 µM)
8 | CN[C@@H](CC(C)C)C(=O)N[C@@H]1C(=O)N[C@H](CC(N)=O)C(=O)N[C@@H]2C(=O)N[C@@H]3C(=O)N[C@@H](C(=O)N[C@H](C(=O)O)c4cc(O)cc(O)c4-c4cc3ccc4O)[C@@H](O)c3ccc(c(-c4ccc5[nH]ccc5c4)c3)Oc3cc2cc(c3O[C@@H]2O[C@H](CO)[C@@H](O)[C@H](O)[C@H]2O[C@H]2C[C@](C)(N)[C@H](O)[C@H](C)O2)Oc2ccc(cc2)[C@@H]1O | > 64 µg/mL | > 64 µg/mL | > 64 µg/mL | > 64 µg/mL | > 64 µg/mL
9 | CN[C@@H](CC(C)C)C(=O)N[C@@H]1C(=O)N[C@H](CC(N)=O)C(=O)N[C@@H]2C(=O)N[C@@H]3C(=O)N[C@@H](C(=O)N[C@H](C(=O)O)c4cc(O)cc(O)c4-c4cc3ccc4O)[C@@H](O)c3ccc(c(-c4cccc(F)c4)c3)Oc3cc2cc(c3O[C@@H]2O[C@H](CO)[C@@H](O)[C@H](O)[C@H]2O[C@H]2C[C@](C)(N)[C@H](O)[C@H](C)O2)Oc2ccc(cc2)[C@@H]1O | > 64 µg/mL | > 64 µg/mL | > 64 µg/mL | > 64 µg/mL | > 64 µg/mL
10 | CC(=O)NC[C@H]1CN(c2ccc(N3CCOCC3)c(F)c2)C(=O)O1 [LINEZOLID] | – | – | – | – | 1 µg/mL (≈ 2.96 µM)
11 | CN[C@H](CC(C)C)C(=O)N[C@H]1C(=O)N[C@@H](CC(N)=O)C(=O)N[C@H]2C(=O)N[C@H]3C(=O)N[C@H](C(=O)N[C@H](C(=O)O)c4cc(O)cc(O)c4-c4cc3ccc4O)[C@H](O)c3ccc(c(Cl)c3)Oc3cc2cc(c3O[C@@H]2O[C@H](CO)[C@@H](O)[C@H](O)[C@H]2O[C@H]2C[C@](C)(N)[C@H](O)[C@H](C)O2)Oc2ccc(cc2Cl)[C@H]1O [VANCOMYCIN] | 2 µg/mL (≈ 1.38 µM) | 8 µg/mL (≈ 5.52 µM) | > 64 µg/mL | – | –
